Blank lines part the entries; values can stand above or below the compound they belong to. *1 amine or outer side, *2 acyl side, *3 side chain or, on linkers, in order; H or OH if unused. Where a SMILES comes first, the peptide text is derived from it. [ ]: non-standard residue; d: D form. X1 = O=C(CCc1cccc2c1oc1c(CCN[*:1])cccc12)[*:2]
Columns and labels:
[1] = target: T1, Lymphocyte function-associated antigen 3/T-cell surface antigen CD2 (Homo sapiens) (UniProt P06729+P19256); assay: (§1) Inhibition of CD2-CD58 protein-protein interaction assessed as inhibition of cell adhesion between CD58 expressing human Caco2 cells and CD2 expressing human Jurkat cells by BCECF-AM fluorescent dye based fluorimetric assay; parameters: concentration or dose not given beside the values; details: concentration not given here
T-cell = assay: Inhibition of T-cell response to type 2 collagen in type 2 collagen primed T cells derived from transgenic mouse expressing functional HLA-DQ8 by [3H]thymidine incorporation assay; format: cell-based
Method in brief: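 Lymph node cells (draining popliteal, caudal, lumbar) taken 10 days after intradermal tail-base immunization of HLA-DQ8 transgenic mice with 200 µg native chick CII in CFA (1:1). 1 × 10^6 LNC challenged in vitro with CII at 50 µg/mL, with peptide at four concentrations (10–.01 µM); 3H-thymidine (1 µCi/well) pulse for last 18 h; Δcpm = test minus medium control; mean ±S.D., N = 4.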

[2] = Toxicity in human Caco2 cells assessed as cell viability incubated for 2 hrs by CellTiter-Glo assay; format: cell-based; details: Caco-2 cells, read-out: Activity
Method in brief: (§2)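 Caco-2 cells exposed to peptide (200–0.1 µM, diluted in serum-free medium from DMSO stock) for 2 and 3 h, washed with PBS, then CellTiter-Glo luminescence read. Blank-subtracted, with 0.1% SDS and 1% DMSO controls. Viability relative to cells without peptide; triplicates in two independent runs.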

[3] = Toxicity in human Jurkat cells assessed as cell viability incubated for 2 hrs by CellTiter-Glo assay; format: cell-based; details: read-out: Activity
Method in brief: (§3)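 Jurkat suspensions treated in tubes with peptide (diluted in serum-free medium from DMSO stock) for 2 h, washed by centrifugation, then CellTiter-Glo luminescence read on a microplate. Blank-subtracted, with SDS and 1% DMSO controls. Viability relative to cells without peptide; triplicates in two independent runs.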

[4] = target: T1, Lymphocyte function-associated antigen 3/T-cell surface antigen CD2 (Homo sapiens); assay: Inhibition of CD2-CD58 protein-protein interaction assessed as inhibition of cell adhesion between CD58 expressing human Caco2 cells and CD2 expressing human Jurkat cells at =< 1 uM by BCECF-AM fluorescent dye based fluorimetric assay
[5] = target: T2, Lymphocyte function-associated antigen 3/T-cell surface antigen CD2 (Homo sapiens, UniProt P06729+P19256); assay: as §1
T2 sequence (P06729 whole entry): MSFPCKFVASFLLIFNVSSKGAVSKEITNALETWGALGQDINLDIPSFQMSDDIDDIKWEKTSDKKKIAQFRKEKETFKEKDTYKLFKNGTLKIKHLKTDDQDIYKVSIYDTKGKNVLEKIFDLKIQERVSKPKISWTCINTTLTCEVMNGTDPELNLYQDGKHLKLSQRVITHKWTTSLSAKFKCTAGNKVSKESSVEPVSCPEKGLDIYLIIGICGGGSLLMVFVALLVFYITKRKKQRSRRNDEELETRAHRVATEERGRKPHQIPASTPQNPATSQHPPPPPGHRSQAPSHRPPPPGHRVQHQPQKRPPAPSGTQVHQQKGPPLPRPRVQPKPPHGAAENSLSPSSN
T2 sequence (P19256 whole entry): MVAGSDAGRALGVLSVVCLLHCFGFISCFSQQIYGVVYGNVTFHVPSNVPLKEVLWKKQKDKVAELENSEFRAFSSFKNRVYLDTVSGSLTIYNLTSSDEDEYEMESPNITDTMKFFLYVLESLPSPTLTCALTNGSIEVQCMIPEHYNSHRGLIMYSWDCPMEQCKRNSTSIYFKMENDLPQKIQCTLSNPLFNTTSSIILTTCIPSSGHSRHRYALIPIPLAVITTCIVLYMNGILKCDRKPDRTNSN

[6] = Toxicity in human Jurkat cells assessed as cell viability at 200 yuM incubated for 2 hrs by CellTiter-Glo assay; format: cell-based; details: read-out: Activity; method in brief: as §3
[7] = Toxicity in human Caco2 cells assessed as cell viability at 200 uM incubated for 2 hrs by CellTiter-Glo assay; format: cell-based; details: Caco-2 cells, read-out: Activity; method in brief: as §2

Compound: CC[C@H](C)[C@@H]1NC(=O)[C@H](CCCCN)NC(=O)[C@H](CC(=O)O)NC(=O)[C@H](CC(=O)O)NC(=O)CCc2cccc3c2Oc2c(cccc2-3)CCNC(=O)[C@H](CC(=O)O)NC(=O)[C@H](Cc2ccc(O)cc2)NC1=O (cyclo(DDKIYD[X1]))
inhibition [1]: < 20%

Compound: CC[C@H](C)[C@@H]1NC(=O)[C@H](CC(=O)O)NC(=O)[C@H](CC(=O)O)NC(=O)[C@@H]2CCCN2C(=O)[C@H]2CCCN2C(=O)[C@H](CC(=O)O)NC(=O)[C@H](Cc2ccc(O)cc2)NC(=O)[C@H]([C@@H](C)CC)NC(=O)[C@H](CO)NC(=O)[C@H](CCCCN)NC1=O
inhibition (T-cell): Dose-dependent effect | viability at 2 h [2]: > 95% | viability at 2 h [3]: > 95%

Compound: CC[C@H](C)[C@@H]1NC(=O)[C@H](CC(=O)O)NC(=O)[C@H](CC(=O)O)NC(=O)CCc2cccc3c2Oc2c(cccc2-3)CCNC(=O)[C@H](CC(=O)O)NC(=O)[C@H](Cc2ccc(O)cc2)NC(=O)[C@H]([C@@H](C)CC)NC(=O)[C@H](CO)NC(=O)[C@H](CCCCN)NC1=O (cyclo(DDIKSIYD[X1]))
inhibition [1]: < 20%

Compound: CC[C@H](C)[C@@H]1NC(=O)[C@H](Cc2ccc(O)cc2)NC(=O)[C@H](CC(=O)O)NC(=O)CCc2cccc3c2Oc2c(cccc2-3)CCNC(=O)[C@H](CC(=O)O)NC(=O)[C@H](CC(=O)O)NC(=O)[C@H](CCCCN)NC1=O (cyclo(DD[X1]DYIK))
inhibition [4]: 80% | IC50 [5]: 11.1 nM | viability at 2 h [2]: > 95% | viability at 2 h [3]: > 95% | viability at 2 h, 200 µM [6]: 90% | viability at 2 h, 200 µM [7]: 90%

Results, then the compound that gave them:

inhibition [1]: 18%
Compound: H-KGKTDAISVKAI-NH2

inhibition [1]: < 20%
Compound: CC[C@H](C)[C@@H]1NC(=O)[C@H](Cc2ccc(O)cc2)NC(=O)[C@H](CC(=O)O)NC(=O)CCc2cccc3c2Oc2c(cccc2-3)CCNC(=O)[C@H](CC(=O)O)NC(=O)[C@H](CC(=O)O)NC(=O)[C@H]([C@@H](C)CC)NC(=O)[C@H](CCCCN)NC(=O)[C@H](CO)NC1=O (cyclo(DD[X1]DYISKI))

inhibition [1]: < 20%
Compound: CC[C@H](C)[C@@H]1NC(=O)[C@H](CCCCN)NC(=O)[C@H](CC(=O)O)NC(=O)[C@H](CC(=O)O)NC(=O)[C@@H]2CCCN2C(=O)[C@H]2CCCN2C(=O)[C@H](CC(=O)O)NC(=O)[C@H](Cc2ccc(O)cc2)NC1=O
